The source made the active and inactive calls. The calls are words filed in the database; no cut-off is given here.
Key:
Mu-type opioid receptor [1] = molecular target: T1, Mu-type opioid receptor (Homo sapiens, UniProt P35372); test: Displacement of radiolabeled DAMGO from human recombinant mu opioid receptor expressed in OPRM1 cells; format: cell-based
Mu-type opioid receptor [2] = molecular target: T1, Mu-type opioid receptor; test: Displacement of radiolabeled DAMGO from human recombinant mu opioid receptor expressed in […] at 10 uM; format: cell-based
Rattus norvegicus [3] = test: Inhibition of alcohol-induced ERK-phosphorylation in rat in central amygdala at 1 mg/kg, ip; format: functional, organism-based; set-up: dose 1 mg/kg
Rattus norvegicus [4] = test: Toxicity in Wistar rat administered daily; format: organism-based; conditions: in vivo
Rattus norvegicus [5] = test: Anorectic activity in Wistar rat assessed as […] of NPS-induced reduction of food intake at 20 ug, icv after 15 to 60 mins; format: functional, organism-based
[6] = Cmax in mouse brain at 10 mg/kg, ip; format: ADME, organism-based; set-up: dose 10 mg/kg, route intraperitoneal
Outline: (§1)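 Mouse pharmacokinetics after a single 10 mpk intraperitoneal dose. Plasma and brain were sampled at 0, 0.083, 0.25, 0.5, 1, 2, 4, 8, 12 and 24 h. Concentrations are reported as the mean of N=3 at each time point, in ng/mL or nM for plasma and ng/g or nmol/g for brain.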

Brain [7] = test: AUClast in mouse brain at 10 mg/kg, ip; format: ADME, organism-based; set-up: time 0 - last, dose 10 mg/kg, route intraperitoneal; conditions: in vivo; outline: as §1
[8] = Ratio of AUC in brain to AUC in plasma in mouse at 10 mg/kg, ip; format: ADME, organism-based; set-up: dose 10 mg/kg, route intraperitoneal; conditions: brain and plasma, read-out: Ratio AUC; outline: as §1
Brain [9] = test: Tmax in mouse brain at 10 mg/kg, ip; format: ADME, organism-based; set-up: dose 10 mg/kg, route intraperitoneal; conditions: in vivo; outline: as §1
Plasma [10] = test: Half life in mouse plasma at 10 mg/kg, ip; format: ADME, organism-based; set-up: dose 10 mg/kg, route intraperitoneal; conditions: in vivo; outline: as §1
Plasma [11] = test: AUClast in mouse plasma at 10 mg/kg, ip; format: ADME, organism-based; set-up: dose 10 mg/kg, route intraperitoneal, time 0 - last; conditions: in vivo; outline: as §1
Plasma [12] = test: AUC (infinity) in mouse plasma at 10 mg/kg, ip; format: ADME, organism-based; set-up: time infinity, dose 10 mg/kg, route intraperitoneal; conditions: in vivo; outline: as §1
Plasma [13] = test: Tmax in mouse plasma at 10 mg/kg, ip; format: ADME, organism-based; set-up: dose 10 mg/kg, route intraperitoneal; conditions: in vivo; outline: as §1
Plasma [14] = test: Cmax in mouse plasma at 10 mg/kg, ip; format: ADME, organism-based; set-up: dose 10 mg/kg, route intraperitoneal; conditions: in vivo; outline: as §1
Brain [15] = test: Drug level in mouse brain at 10 mg/kg, ip after 8 hrs; format: ADME, organism-based; set-up: dose 10 mg/kg, route intraperitoneal; conditions: in vivo; outline: as §1
Brain [16] = test: Drug level in mouse brain at 10 mg/kg, ip after 12 hrs; format: ADME, organism-based; set-up: dose 10 mg/kg, route intraperitoneal; conditions: in vivo; outline: as §1
Brain [17] = test: Drug level in mouse brain at 10 mg/kg, ip after 24 hrs; format: ADME, organism-based; set-up: dose 10 mg/kg, route intraperitoneal; conditions: in vivo; outline: as §1
Brain [18] = test: Drug level in mouse brain at 10 mg/kg, ip after 2 hrs; format: ADME, organism-based; set-up: dose 10 mg/kg, route intraperitoneal; conditions: in vivo; outline: as §1
Brain [19] = test: Drug level in mouse brain at 10 mg/kg, ip after 4 hrs; format: ADME, organism-based; set-up: dose 10 mg/kg, route intraperitoneal; conditions: in vivo; outline: as §1
Brain [20] = test: Drug level in mouse brain at 10 mg/kg, ip after 0.5 hrs; format: ADME, organism-based; set-up: dose 10 mg/kg, route intraperitoneal; conditions: in vivo; outline: as §1
Brain [21] = test: Drug level in mouse brain at 10 mg/kg, ip after 1 hrs; format: ADME, organism-based; set-up: dose 10 mg/kg, route intraperitoneal; conditions: in vivo; outline: as §1
[22] = Plasma concentration in mouse at 10 mg/kg, ip after 24 hrs; format: ADME, organism-based; set-up: dose 10 mg/kg, route intraperitoneal; outline: as §1
Brain [23] = test: Drug level in mouse brain at 10 mg/kg, ip after 0.083 hrs; format: ADME, organism-based; set-up: dose 10 mg/kg, route intraperitoneal; conditions: in vivo; outline: as §1
Brain [24] = test: Drug level in mouse brain at 10 mg/kg, ip after 0.25 hrs; format: ADME, organism-based; set-up: dose 10 mg/kg, route intraperitoneal; conditions: in vivo; outline: as §1
[25] = Plasma concentration in mouse at 10 mg/kg, ip after 8 hrs; format: ADME, organism-based; set-up: dose 10 mg/kg, route intraperitoneal; outline: as §1
[26] = Plasma concentration in mouse at 10 mg/kg, ip after 12 hrs; format: ADME, organism-based; set-up: dose 10 mg/kg, route intraperitoneal; outline: as §1
[27] = Plasma concentration in mouse at 10 mg/kg, ip after 2 hrs; format: ADME, organism-based; set-up: dose 10 mg/kg, route intraperitoneal; outline: as §1
[28] = Plasma concentration in mouse at 10 mg/kg, ip after 4 hrs; format: ADME, organism-based; set-up: dose 10 mg/kg, route intraperitoneal; outline: as §1
[29] = Plasma concentration in mouse at 10 mg/kg, ip after 0.5 hrs; format: ADME, organism-based; set-up: dose 10 mg/kg, route intraperitoneal; outline: as §1
[30] = Plasma concentration in mouse at 10 mg/kg, ip after 1 hrs; format: ADME, organism-based; set-up: dose 10 mg/kg, route intraperitoneal; outline: as §1
[31] = Plasma concentration in mouse at 10 mg/kg, ip after 0.083 hrs; format: ADME, organism-based; set-up: dose 10 mg/kg, route intraperitoneal; outline: as §1
[32] = Plasma concentration in mouse at 10 mg/kg, ip after 0.25 hrs; format: ADME, organism-based; set-up: dose 10 mg/kg, route intraperitoneal; outline: as §1
[33] = Metabolic stability in mouse liver microsomes assessed as compound remaining after 60 mins in absence NADPH; format: ADME, Microsome; conditions: read-out: Stability
Outline: (§2)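 Compound was incubated with mouse liver microsomes, and percent parent remaining was determined at 15, 30 and 60 min. Values are means from a single experiment run in duplicate.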

[34] = Metabolic stability in mouse liver microsomes assessed as compound remaining after 30 mins in absence NADPH; format: ADME, Microsome; conditions: read-out: Stability; outline: as §2
[35] = Metabolic stability in mouse liver microsomes assessed as compound remaining after 15 mins in absence NADPH; format: ADME, Microsome; conditions: read-out: Stability; outline: as §2
[36] = Metabolic stability in mouse liver microsomes assessed as compound remaining after 60 mins in presence NADPH; format: ADME, Microsome; conditions: read-out: Stability; outline: as §2
[37] = Metabolic stability in mouse liver microsomes assessed as compound remaining after 30 mins in presence NADPH; format: ADME, Microsome; conditions: read-out: Stability; outline: as §2
[38] = Metabolic stability in mouse liver microsomes assessed as compound remaining after 15 mins in presence NADPH; format: ADME, Microsome; conditions: read-out: Stability; outline: as §2
Neuropeptide S receptor [39] = molecular target: T2, Neuropeptide S receptor (Homo sapiens, UniProt Q6W5P4); test: Displacement of [125I]Tyr10-NPS from human neuropeptide S receptor expressed in CHO cells after 1.5 hrs by liquid scintillation counting; format: cell-based
T2 sequence (Q6W5P4 whole entry): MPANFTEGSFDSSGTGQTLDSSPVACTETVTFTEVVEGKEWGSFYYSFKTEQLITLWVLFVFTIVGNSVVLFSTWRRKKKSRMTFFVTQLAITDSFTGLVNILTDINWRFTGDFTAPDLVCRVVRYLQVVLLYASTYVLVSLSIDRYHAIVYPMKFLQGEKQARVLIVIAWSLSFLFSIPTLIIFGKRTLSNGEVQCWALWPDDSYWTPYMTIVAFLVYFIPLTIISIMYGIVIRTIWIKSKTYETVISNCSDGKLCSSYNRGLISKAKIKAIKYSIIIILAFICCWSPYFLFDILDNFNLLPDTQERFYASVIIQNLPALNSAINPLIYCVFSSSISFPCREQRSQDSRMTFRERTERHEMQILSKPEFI
Outline: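 Whole CHO cells stably expressing human NPSR at 90–95% confluency in 24-well plates. Cells were incubated with 0.15 nM [125I]Y10-NPS plus increasing compound or unlabeled NPS in DMEM/0.1% BSA, 20°C, 1.5 hr. Nonspecific binding was defined with 1 µM unlabeled human NPS. Cells were washed, lysed in 1 N NaOH and counted by liquid scintillation. IC50 from one experiment in duplicate.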

Neuropeptide S receptor [40] = molecular target: T2, Neuropeptide S receptor; test: Antagonist activity at neuropeptide S receptor (unknown origin) expressed in CHO cells assessed as inhibition of NPS-induced ERK activation after 20 mins by HTRF assay; format: cell-based
Neuropeptide S receptor [41] = molecular target: T2, Neuropeptide S receptor; test: Antagonist activity at neuropeptide S receptor (unknown origin) expressed in CHO cells assessed as inhibition of NPS-induced calcium mobilization after 10 mins by fluorescence assay; format: functional, cell-based; conditions: read-out: IC50
Outline: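 CHO-NPSR cells, 2000/well in 1536-well plates, incubated overnight, then loaded with no-wash calcium dye for 1 h at 37°C. Compound in DMSO was added for 10 min. Baseline fluorescence was recorded 6 s at 1 Hz, then EC80 NPS in stimulation buffer was added and recording continued 4 min at 1 Hz on a kinetic reader. IC50 is the mean with SD of two independent experiments in duplicate.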

Neuropeptide S receptor [42] = molecular target: T2, Neuropeptide S receptor; test: Antagonist activity at neuropeptide S receptor (unknown origin) expressed in CHO cells assessed as cAMP level after 30 mins by […] assay; format: functional, cell-based; conditions: read-out: IC50
Outline: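 CHO cells stably expressing NPSR, 1800 cells/well in 1536-well format, seeded overnight at 37°C in medium without Geneticin. Stimulation buffer (PBS, 0.1% BSA, 0.05% Tween-20, 500µM Ro 20-1724, EC80 NPS) was added for 30 min at 37°C. cAMP was read by HTRF (d2-cAMP/cryptate anti-cAMP in lysis buffer, 30 min). IC50 is the mean with SD of two independent experiments, each run in duplicate.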

T1 sequence (P35372 whole entry): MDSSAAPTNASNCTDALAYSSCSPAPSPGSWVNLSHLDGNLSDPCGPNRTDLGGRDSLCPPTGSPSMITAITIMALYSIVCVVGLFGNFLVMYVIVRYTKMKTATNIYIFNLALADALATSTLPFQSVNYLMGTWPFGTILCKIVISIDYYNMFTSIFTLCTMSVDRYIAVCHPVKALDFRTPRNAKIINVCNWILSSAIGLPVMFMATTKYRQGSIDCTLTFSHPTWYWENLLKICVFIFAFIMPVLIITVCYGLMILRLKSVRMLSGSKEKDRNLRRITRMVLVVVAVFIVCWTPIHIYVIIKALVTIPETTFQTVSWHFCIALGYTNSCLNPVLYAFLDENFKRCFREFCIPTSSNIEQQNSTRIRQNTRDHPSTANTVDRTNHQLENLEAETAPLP

Cc1c(P(=S)(c2ccccc2)c2ccccc2)n2ccccc2[n+]1C/C=C/c1ccccc1.[Br-]
IC50 (Mu-type opioid receptor [1]): 580 nM
inhibition (Mu-type opioid receptor [2]): > 90%
inhibition (Rattus norvegicus [3]): Active
Activity (Rattus norvegicus [4]): Non-toxic
Activity (Rattus norvegicus [5]): Active
Cmax [6]: 43 ng/mL
AUClast (Brain [7]): 746 ng·h/mL
Kp [8]: 33
Tmax (Brain [9]): 12 h
t1/2 (Plasma [10]): 8.8 h
AUClast (Plasma [11]): 2240 ng·h/mL
AUC (Plasma [12]): 2560 ng·h/mL
Tmax (Plasma [13]): 4.98 min
Cmax (Plasma [14]): 700 ng/mL
Drug uptake (Brain [15]): 60 nmol/g
Drug uptake (Brain [16]): 93 nmol/g
Drug uptake (Brain [17]): 52 nmol/g
Drug uptake (Brain [18]): 57 nmol/g
Drug uptake (Brain [19]): 53 nmol/g
Drug uptake (Brain [20]): 53 nmol/g
Drug uptake (Brain [21]): 44 nmol/g
concentration at 24 h [22]: 54 nM
Drug uptake (Brain [23]): 30 nmol/g
Drug uptake (Brain [24]): 52 nmol/g
concentration at 8 h [25]: 214 nM
concentration at 12 h [26]: 126 nM
concentration at 2 h [27]: 386 nM
concentration at 4 h [28]: 245 nM
concentration at 0.5 h [29]: 1150 nM
concentration at 1 h [30]: 556 nM
concentration at 0.083 h [31]: 1500 nM
concentration at 0.25 h [32]: 1320 nM
remaining at 1 h [33]: 102%
remaining at 0.5 h [34]: 102%
remaining at 0.25 h [35]: 102%
remaining at 1 h [36]: 26%
remaining at 0.5 h [37]: 46%
remaining at 0.25 h [38]: 72%
IC50 (Neuropeptide S receptor [39]): 3.5 nM
IC50 (Neuropeptide S receptor [40]): 1.3 nM
IC50 (Neuropeptide S receptor [41]): 0.96 nM
IC50 (Neuropeptide S receptor [42]): 45 nM

Source: ChEMBL document CHEMBL3085664, “Structure-activity relationship of imidazopyridinium analogues as antagonists of neuropeptide s receptor” (J Med Chem, 2013)
